Test results as given in ChEMBL document CHEMBL1649469, “Pharmacokinetics of nikkomycin Z after single rising oral doses” (Antimicrob Agents Chemother, 2009).

Tests used:
[1] = Cmax in healthy human at 2000 […], po administered as single dose measured after 72 hrs by HPLC method; format: ADME, organism-based; parameters: route oral; conditions: in vivo
Procedure, shortened: (§1)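 Healthy fasting male volunteers, two groups of six, each given two of three single oral capsule doses plus a random placebo, with a 2-week washout. About 12 blood samples were taken over 24 h, then at 48 and 72 h. Plasma was assayed by validated HPLC-UV (LLOQ 48 ng/ml). Noncompartmental analysis: Cmax/Tmax observed, AUC0-t* by linear trapezoid, λz from the terminal log-linear phase, AUC0-∞ = AUC0-t* + C*/λz.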

[2] = Tmax in healthy human at […], po administered as single dose measured after 72 hrs by HPLC method; format: ADME, organism-based; parameters: route oral; conditions: in vivo; procedure, shortened: as §1
[3] = Tmax in healthy human at 500 […], po administered as single dose measured after 72 hrs by HPLC method; format: ADME, organism-based; parameters: route oral; conditions: in vivo; procedure, shortened: as §1
[4] = Tmax in healthy human at 1000 […], po administered as single dose measured after 72 hrs by HPLC method; format: ADME, organism-based; parameters: route oral; conditions: in vivo; procedure, shortened: as §1
[5] = Tmax in healthy human at 1500 […], po administered as single dose measured after 72 hrs by HPLC method; format: ADME, organism-based; parameters: route oral; conditions: in vivo; procedure, shortened: as §1
[6] = AUC (0 to t) in healthy human at 1500 […], po administered as single dose measured after 72 hrs by HPLC method; format: ADME, organism-based; parameters: time < 72 hr, route oral; conditions: plasma; procedure, shortened: as §1
[7] = AUC (0 to t) in healthy human at 1750 […], po administered as single dose measured after 72 hrs by HPLC method; format: ADME, organism-based; parameters: time < 72 hr, route oral; conditions: plasma; procedure, shortened: as §1
[8] = AUC (0 to t) in healthy human at 2000 […], po administered as single dose measured after 72 hrs by HPLC method; format: ADME, organism-based; parameters: time < 72 hr, route oral; conditions: plasma; procedure, shortened: as §1
[9] = AUC (0 to infinity) in healthy human at […], po administered as single dose measured after 72 hrs by HPLC method; format: ADME, organism-based; parameters: time infinity, route oral; conditions: plasma; procedure, shortened: as §1
[10] = AUC (0 to infinity) in healthy human at 500 […], po administered as single dose measured after 72 hrs by HPLC method; format: ADME, organism-based; parameters: time infinity, route oral; conditions: plasma; procedure, shortened: as §1
[11] = Relative bioavailability based on AUC (0 to infinity) in healthy human at 1750 […], po administered as single dose by HPLC method; format: ADME, organism-based; conditions: in vivo
Procedure, shortened: (§2)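 Relative bioavailability is AUC0-∞ at the test dose relative to the group's reference dose: 250 mg for group 1 (1,000 and 1,750 mg), 500 mg for group 2 (1,500 and 2,000 mg). Same volunteers, single oral doses, plasma sampling to 72 h and HPLC-UV assay as above.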

[12] = Relative bioavailability based on AUC (0 to infinity) in healthy human at 1500 […], po administered as single dose by HPLC method; format: ADME, organism-based; conditions: in vivo; procedure, shortened: as §2
[13] = Relative bioavailability based on AUC (0 to infinity) in healthy human at 2000 […], po administered as single dose by HPLC method; format: ADME, organism-based; conditions: in vivo; procedure, shortened: as §2
[14] = Oral clearance in healthy human at 250 to 2000 […] administered as single dose by HPLC method; format: ADME, organism-based; conditions: in vivo
Procedure, shortened: (§3)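 Population PK model: one compartment, first-order absorption with lag time, first-order elimination, fitted to plasma HPLC concentrations from single oral doses of 250–2,000 mg in healthy fasting men. F for 250–500 mg was fixed at 1, and doses of 1,500–2,000 mg were assumed to share one F. Posterior predictive check used.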

Homo sapiens [15] = assay: Volume of distribution in healthy human at 250 to 2000 […], po administered as single dose by HPLC method; format: ADME, organism-based; parameters: route oral; conditions: in vivo; procedure, shortened: as §3
Homo sapiens [16] = assay: Absorption time lag in healthy human at 250 to 2000 […], po administered as single dose by HPLC method; format: ADME, organism-based; parameters: route oral; conditions: in vivo; procedure, shortened: as §3
[17] = Relative bioavailability in healthy human at 1000 […], po administered as single dose by HPLC method; format: ADME, organism-based; conditions: in vivo; procedure, shortened: as §3
[18] = Relative bioavailability in healthy human at 1500 to 2000 […], po administered as single dose by HPLC method; format: ADME, organism-based; conditions: in vivo; procedure, shortened: as §3
Homo sapiens [19] = assay: Toxicity in healthy human assessed as occurrence of headache at […], po administered as single dose; format: organism-based; parameters: route oral; conditions: in vivo
Homo sapiens [20] = assay: Toxicity in healthy human assessed as occurrence of dizziness at […], po administered as single dose; format: organism-based; parameters: route oral; conditions: in vivo
Homo sapiens [21] = assay: Hepatotoxicity in healthy human assessed as elevated bilirubin level at 1000 […], po administered as single dose after 72 hrs; format: toxicity, organism-based; parameters: route oral; conditions: in vivo
Homo sapiens [22] = assay: Hepatotoxicity in healthy human assessed as elevated alkaline phosphatase level at 1000 […], po administered as single dose after 72 hrs; format: toxicity, organism-based; parameters: route oral; conditions: in vivo
Homo sapiens [23] = assay: Hepatotoxicity in healthy human assessed as elevated aspartate transaminase level at 1000 […], po administered as single dose after 72 hrs; format: toxicity, organism-based; parameters: route oral; conditions: in vivo
Homo sapiens [24] = assay: Hepatotoxicity in healthy human assessed as elevated bilirubin level at 1000 […], po administered as single dose after 7 days post dosing; format: toxicity, organism-based; parameters: route oral; conditions: in vivo, 168 h
Homo sapiens [25] = assay: Hepatotoxicity in healthy human assessed as elevated bilirubin level at 1000 […], po administered as single dose after 48 hrs; format: toxicity, organism-based; parameters: route oral; conditions: in vivo
Homo sapiens [26] = assay: Hepatotoxicity in healthy human assessed as elevated alkaline phosphatase level at 1000 […], po administered as single dose after 48 hrs; format: toxicity, organism-based; parameters: route oral; conditions: in vivo
Homo sapiens [27] = assay: Hepatotoxicity in healthy human assessed as elevated aspartate transaminase level at 1000 […], po administered as single dose after 48 hrs; format: toxicity, organism-based; parameters: route oral; conditions: in vivo
[28] = Cmax in healthy human at 250 mg, po administered as single dose measured after 72 hrs by HPLC method; conditions: in vivo
[29] = Cmax in healthy human at 500 mg, po administered as single dose measured after 72 hrs by HPLC method; conditions: in vivo
[30] = Cmax in healthy human at 1000 mg, po administered as single dose measured after 72 hrs by HPLC method; conditions: in vivo
[31] = Cmax in healthy human at 1500 mg, po administered as single dose measured after 72 hrs by HPLC method; conditions: in vivo
[32] = Cmax in healthy human at 1750 mg, po administered as single dose measured after 72 hrs by HPLC method; conditions: in vivo
[33] = Tmax in healthy human at 1750 mg, po administered as single dose measured after 72 hrs by HPLC method; conditions: in vivo
[34] = Tmax in healthy human at 2000 mg, po administered as single dose measured after 72 hrs by HPLC method; conditions: in vivo
[35] = AUC (0 to t) in healthy human at 250 mg, po administered as single dose measured after 72 hrs by HPLC method; conditions: plasma
[36] = AUC (0 to t) in healthy human at 500 mg, po administered as single dose measured after 72 hrs by HPLC method; conditions: plasma
[37] = AUC (0 to t) in healthy human at 1000 mg, po administered as single dose measured after 72 hrs by HPLC method; conditions: plasma
[38] = Terminal half life in healthy human at 250 mg, po administered as single dose measured after 72 hrs by HPLC method; conditions: in vivo, read-out: beta t1/2 (converted)
[39] = Terminal half life in healthy human at 500 mg, po administered as single dose measured after 72 hrs by HPLC method; conditions: in vivo, read-out: beta t1/2 (converted)
[40] = Terminal half life in healthy human at 1000 mg, po administered as single dose measured after 72 hrs by HPLC method; conditions: in vivo, read-out: beta t1/2 (converted)
[41] = Terminal half life in healthy human at 1500 mg, po administered as single dose measured after 72 hrs by HPLC method; conditions: in vivo, read-out: beta t1/2 (converted)
[42] = Terminal half life in healthy human at 1750 mg, po administered as single dose measured after 72 hrs by HPLC method; conditions: in vivo, read-out: beta t1/2 (converted)
[43] = Terminal half life in healthy human at 2000 mg, po administered as single dose measured after 72 hrs by HPLC method; conditions: in vivo, read-out: beta t1/2 (converted)
[44] = AUC (0 to infinity) in healthy human at 1000 mg, po administered as single dose measured after 72 hrs by HPLC method; conditions: plasma
[45] = AUC (0 to infinity) in healthy human at 1500 mg, po administered as single dose measured after 72 hrs by HPLC method; conditions: plasma
[46] = AUC (0 to infinity) in healthy human at 1750 mg, po administered as single dose measured after 72 hrs by HPLC method; conditions: plasma
[47] = AUC (0 to infinity) in healthy human at 2000 mg, po administered as single dose measured after 72 hrs by HPLC method; conditions: plasma
[48] = First-order absorption rate constant in healthy human at 250 to 2000 mg, po administered as single dose by HPLC method; conditions: in vivo

- Cmax [1]: 6420 ng/mL
- Tmax [2]: 2 h
- Tmax [3]: 3 h
- Tmax [4]: 4 h
- Tmax [5]: 2 h
- AUC(0-t) at 72 h [6]: 30300 ng·h/mL
- AUC(0-t) at 72 h [7]: 37400 ng·h/mL
- AUC(0-t) at 72 h [8]: 40200 ng·h/mL
- AUC(0-inf) [9]: 11600 ng·h/mL
- AUC(0-inf) [10]: 24600 ng·h/mL
- bioavailability [11]: 47%
- bioavailability [12]: 41%
- bioavailability [13]: 41%
- CL/F [14]: 367 mL/min
- Vd (Homo sapiens [15]): 41.5 L
- Tlag (Homo sapiens [16]): 0.695 h
- bioavailability [17]: 61.6%
- bioavailability [18]: 43.9%
- Cmax [28]: 2210 ng/mL
- Cmax [29]: 3990 ng/mL
- Cmax [30]: 5140 ng/mL
- Cmax [31]: 4850 ng/mL
- Cmax [32]: 6440 ng/mL
- Tmax [33]: 4 h
- Tmax [34]: 4 h
- AUC(0-t) at 72 h [35]: 11300 ng·h/mL
- AUC(0-t) at 72 h [36]: 24300 ng·h/mL
- AUC(0-t) at 72 h [37]: 32100 ng·h/mL
- half-life [38]: 2.53 h
- half-life [39]: 2.22 h
- half-life [40]: 2.06 h
- half-life [41]: 2.21 h
- half-life [42]: 2.12 h
- half-life [43]: 2.09 h
- AUC(0-inf) [44]: 32500 ng·h/mL
- AUC(0-inf) [45]: 30600 ng·h/mL
- AUC(0-inf) [46]: 37900 ng·h/mL
- AUC(0-inf) [47]: 40700 ng·h/mL
- Ka [48]: 0.000113 s⁻¹
SMILES: C[C@@H]([C@H](N)C(=O)N[C@H](C(=O)O)[C@H]1O[C@@H](n2ccc(=O)[nH]c2=O)[C@H](O)[C@@H]1O)[C@H](O)c1ccc(O)cn1 [NIKKOMYCIN]
- Activity (Homo sapiens [19]): Toxic
- Activity (Homo sapiens [20]): Toxic
- Activity (Homo sapiens [21]): Toxic
- Activity (Homo sapiens [22]): Toxic
- Activity (Homo sapiens [23]): Toxic
- Activity (Homo sapiens [24]): Non-toxic
- Activity (Homo sapiens [25]): Non-toxic
- Activity (Homo sapiens [26]): Non-toxic
- Activity (Homo sapiens [27]): Non-toxic
